How the values were obtained:
[1] = Distribution coefficient between octanol and aqueous buffer, logD of the compound in pH 7.4 buffer by UPLC-MS-based shake flask method; assay type: physicochemical; conditions: octanol/water
[2] = Tmax in NMRI mouse at 10 mg/kg, ip measured up to 6 hrs on day 1 by LC-MS/MS analysis; assay type: ADME, organism-based; conditions: in vivo
Method in brief: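 Uninfected female NMRI mice given 10 mg/kg ip at 10 mL/kg in 1% DMSO/99% of 20% (w/v) SBEβ-CD in water, n=3. Tail-vein blood collected into K2EDTA at 0.0833–24 h and diluted 1:1 with water. Extracted with internal standard nifedipine and quantified by LC-MS/MS.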

[3] = Cmax in NMRI mouse at 10 mg/kg, ip measured up to […]rs on day 1 by LC-MS/MS analysis; assay type: ADME, organism-based; design: route intraperitoneal, dose 10 mg/kg; conditions: in vivo
Method in brief: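 Female NMRI mice, uninfected (n=3), received a single ip dose of 10 mg/kg at 10 mL/kg, in 1% DMSO/99% of 20% (w/v) SBEβ-CD in water. Tail-vein blood was collected into K2EDTA at 0.0833 to 24 h and diluted with an equal volume of water. Samples underwent liquid–liquid extraction with nifedipine as internal standard, followed by LC-MS/MS.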

[4] = AUC (0 to t) in NMRI mouse at 10 mg/kg, ip measured up to 6 hrs on day 1 by LC-MS/MS analysis; assay type: ADME, organism-based; design: route intraperitoneal, dose 10 mg/kg; conditions: in vivo
Method in brief: (§1)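 Female NMRI mice, uninfected, single ip dose 10 mg/kg at 10 mL/kg in 1% DMSO/99% of 20% (w/v) SBEβ-CD (Captisol) in water. Tail-vein blood into K2EDTA at 0.0833, 0.25, 0.5, 1, 2, 4, 6, 8 and 24 h. Blood diluted 1:1 in water, liquid–liquid extraction with nifedipine internal standard, LC-MS/MS.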

[5] = Cmax in ABT-treated NMRI mouse infected with Trypanosoma brucei brucei STIB795 at 30 mg/kg, ip measured up to 6 hrs on day 1 by LC-MS/MS analysis; assay type: ADME, organism-based; design: route intraperitoneal, dose 30 mg/kg/day, time <=6; conditions: in vivo
Method in brief: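 Female NMRI mice were infected ip with 10^4 bloodstream-form T. b. brucei STIB795. From day 3 they received ABT 50 mg/kg/day 1 h before ip dosing at 30 mg/kg/day (n=3), in a vehicle of 4% DMSO and 20% Captisol, for 5 days. Blood was sampled at 0.5, 2, 4 and 6 h on day 1. Quantitation was by LC-MS/MS after liquid–liquid extraction with nifedipine as internal standard.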

[6] = Apparent permeability across apical to basolateral side in human Caco2 cells after 2 hrs; assay type: ADME, cell-based; conditions: caco-2, 2 h
[7] = AUC(0 to t) in ABT-treated NMRI mouse infected with Trypanosoma brucei brucei STIB795 at 30 mg/kg, ip measured up to 6 hrs on day 1 by LC-MS/MS analysis; assay type: ADME, organism-based; design: route intraperitoneal, dose 30 mg/kg/day, time <=6; conditions: in vivo
Method in brief: (§2)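 Female NMRI mice infected ip with 10^4 bloodstream T. b. brucei STIB795 in TDB glucose. Dosing began day 3 after infection with parasitemia confirmed (n=3): oral ABT 50 mg/kg 1 h before ip 30 mg/kg (0.2 mL; 4% DMSO, 20% Captisol). Blood taken at 0.5, 2, 4, 6 h on day 1, extracted with nifedipine internal standard, LC-MS/MS.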

[8] = Tmax in ABT-treated NMRI mouse infected with Trypanosoma brucei brucei STIB795 at 30 mg/kg, ip measured up to 6 hrs on day 1 by LC-MS/MS analysis; assay type: ADME, organism-based; conditions: in vivo, dose 30 mg/kg/day
Method in brief: (§3)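 Female NMRI mice, infected with STIB795 or uninfected, pretreated with ABT 50 mg/kg po 1 h before 30 mg/kg ip. Vehicle 4% DMSO, 20% Captisol. Tail blood taken at 0.5, 2, 4 and 6 h on day 1 and diluted with water. Liquid–liquid extraction with nifedipine internal standard, then LC-MS/MS.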

[9] = AUC(0 to t) in ABT-treated NMRI mouse at 30 mg/kg, ip measured up to 6 hrs on day 1 by LC-MS/MS analysis; assay type: ADME, organism-based; design: route intraperitoneal, dose 30 mg/kg/day, time <=6; conditions: in vivo
Method in brief: (§4)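 Uninfected female NMRI mice (n=3), oral 1-aminobenzotriazole 50 mg/kg/day 1 h before each ip dose of 30 mg/kg/day (0.2 mL; vehicle 4% DMSO, 20% Captisol). Blood sampled at 0.5, 2, 4 and 6 h on day 1. Samples processed by liquid–liquid extraction with nifedipine internal standard, then LC-MS/MS.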

[10] = AUC in NMRI mouse at 10 mg/kg, ip measured up to 6 hrs on day 1 by LC-MS/MS analysis; assay type: ADME, organism-based; design: route intraperitoneal, dose 10 mg/kg; conditions: in vivo; method in brief: as §1
[11] = Tmax in ABT-treated NMRI mouse at 30 mg/kg, ip measured up to 6 hrs on day 1 by LC-MS/MS analysis; assay type: ADME, organism-based; conditions: in vivo, dose 30 mg/kg/day; method in brief: as §3
[12] = AUC in ABT-treated NMRI mouse at 30 mg/kg, ip measured up to 6 hrs on day 1 by LC-MS/MS analysis; assay type: ADME, organism-based; design: route intraperitoneal, dose 30 mg/kg/day, time <=6; conditions: in vivo; method in brief: as §4
[13] = Apparent permeability across basolateral to apical side in human Caco2 cells after 2 hrs; assay type: ADME, cell-based; conditions: caco-2, 2 h
[14] = Apparent permeability across basolateral to apical side in human Caco2 cells assessed as drug recovery after 2 hrs; assay type: ADME, cell-based; conditions: caco-2, 2 h
[15] = Apparent permeability across apical to basolateral side in human Caco2 cells assessed as drug recovery after 2 hrs; assay type: ADME, cell-based; conditions: caco-2, 2 h
[16] = Cmax in ABT-treated NMRI mouse at 30 mg/kg, ip measured up to 6 hrs on day 1 by LC-MS/MS analysis; assay type: ADME, organism-based; design: route intraperitoneal, dose 30 mg/kg/day, time <=6; conditions: in vivo
Method in brief: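 Female NMRI mice, uninfected (n=3), were given ABT 50 mg/kg/day 1 h before each ip dose of 30 mg/kg/day, in a vehicle of 4% DMSO and 20% Captisol, as a 0.2 mL injection. Blood was sampled at 0.5, 2, 4 and 6 h on day 1. Samples underwent liquid–liquid extraction with nifedipine as internal standard, followed by LC-MS/MS.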

[17] = AUC in ABT-treated NMRI mouse infected with Trypanosoma brucei brucei STIB795 at 30 mg/kg, ip measured up to 6 hrs on day 1 by LC-MS/MS analysis; assay type: ADME, organism-based; design: route intraperitoneal, dose 30 mg/kg/day, time <=6; conditions: in vivo; method in brief: as §2

| SMILES | logD [1] | Tmax [2] | Cmax [3] | AUCt [4] | Cmax [5] | Papp [6] | AUCt [7] | Tmax [8] | AUCt [9] | AUC [10] | Tmax [11] | AUC [12] | Papp [13] | Drug recovery [14] | Drug recovery [15] | Cmax [16] | AUC [17] |
| --- | --- | --- | --- | --- | --- | --- | --- | --- | --- | --- | --- | --- | --- | --- | --- | --- | --- |
| FC(F)(F)CNc1nc(Nc2ccsc2)nc2[nH]cnc12 | 3.1 | – | – | – | – | – | – | – | – | – | – | – | – | – | – | – | – |
| Cn1nccc1Nc1nc(NCC(F)(F)F)c2nc[nH]c2n1 | 1.9 | 15 min | 11.8 µM | 5340 ng·h/mL | 17267 ng/mL | 5.8 10^-6 cm/s | 77666 ng·h/mL | 30 min | 51799 ng·h/mL | 5350 ng·h/mL | 30 min | 52521 ng·h/mL | 44 10^-6 cm/s | 102% | 87% | 15767 ng/mL | 83443 ng·h/mL |

Source: ChEMBL document CHEMBL4725343, “Medicinal Chemistry Optimization of a Diaminopurine Chemotype: Toward a Lead for Trypanosoma brucei Inhibitors” (J Med Chem, 2020)
